Experimental data published in publication PMC3447631 (Chemistry & biology, 2012).
Converted amounts (≈) assume the structure as drawn. One block for each compound: values may come before it.

Tests used:
human insulin promoter = experiment: Human insulin promoter-GFP transgene assay in T6PNE cells; type: cell-based; details: for effect of reported HNF4α ligands on insulin promoter activity: 48 hours, 0.5 μM or 1 μM tamoxifen
Method in brief: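 T6PNE cells carry a lentiviral human insulin promoter–GFP transgene. Cells were treated for 48 hours; where stated, tamoxifen was 0.5 or 1 μM and fatty acids 0.12 mM. The green channel was imaged and percent GFP+ cells normalized to total cells per well.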

HNF4α DNA binding = target: T1, HNF4α DNA binding (Homo sapiens, UniProt P41235); experiment: HNF4α DNA binding, HNF TransAM ELISA on HepG2 nuclear extracts; type: cell-based; details: HepG2 incubated overnight with compound
T1 sequence (P41235 1-474): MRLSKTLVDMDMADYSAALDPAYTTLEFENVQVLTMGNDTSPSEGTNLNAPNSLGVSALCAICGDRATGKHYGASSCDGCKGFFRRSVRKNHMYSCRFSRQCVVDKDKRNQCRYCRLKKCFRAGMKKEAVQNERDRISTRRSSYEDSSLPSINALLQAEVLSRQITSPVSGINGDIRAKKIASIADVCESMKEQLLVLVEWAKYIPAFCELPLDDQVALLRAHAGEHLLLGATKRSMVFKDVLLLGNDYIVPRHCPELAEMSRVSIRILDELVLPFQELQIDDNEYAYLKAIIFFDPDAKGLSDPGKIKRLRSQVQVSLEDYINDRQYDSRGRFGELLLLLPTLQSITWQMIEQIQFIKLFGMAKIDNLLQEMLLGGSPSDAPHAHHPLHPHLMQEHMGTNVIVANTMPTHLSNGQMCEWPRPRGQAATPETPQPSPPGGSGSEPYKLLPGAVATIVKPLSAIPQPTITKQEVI
Method in brief: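 HepG2 cells were incubated overnight with test compound. Nuclear protein extracts (5μg) were added to wells bearing an oligonucleotide with an HNF4α binding site. Bound HNF4α was detected with an anti-HNF4α antibody (ELISA). Mean ± SD, n=3 biological replicates; Student's t-test.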

HNF4α = target: T2, HNF4α (Homo sapiens, UniProt P41235); experiment: DARTS assay in HepG2 cells; type: binding; details: HepG2, 20μM, 24hr, subtilisin
T2 sequence (P41235 1-474): T1 sequence (P41235 1-474)
Method in brief: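 DARTS: HepG2 cells were treated with DMSO or test compound at 20μM for 24hr. Read-out is the ligand-induced change in HNF4α sensitivity to proteolysis.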

[1] = test system: endogenous insulin promoter; experiment: Endogenous insulin mRNA; type: cell-based, human; details: for effect on endogenous insulin expression / insulin promoter activity: T6PNE cells; for effect of fatty acid on insulin gene expression (quantitative RT-PCR): T6PNE, 1μM tamoxifen, 48 hours
Method in brief: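 Q-PCR of endogenous insulin mRNA in T6PNE cells after 48 h exposure to test compound across a concentration series. For fatty acids, cells got 1μM tamoxifen plus fatty acid or DMSO vehicle for 48 hours before RNA harvest. Insulin mRNA was normalized to GAPDH or 18S rRNA; mean ± SE, n=3.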

tumor cell lines = experiment: Toxicity to tumor cell lines versus cultured primary cells in vitro; type: cell-based
HNF4α gene expression [2] = experiment: HNF4α mRNA expression in HepG2 cells; type: cell-based; details: 48 hours
Method in brief: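 HNF4α mRNA in treated HepG2 cells measured by Q-PCR and normalized to 18S rRNA. Differences in expression assessed by Student's t-test.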

full-length HNF4α = full-length HNF4α (Rattus norvegicus, UniProt P22449); experiment: Direct binding by quenching of HNF4α aromatic amino acid fluorescence; details: Hill equation analysis
full-length HNF4α, sequence (P22449 whole entry): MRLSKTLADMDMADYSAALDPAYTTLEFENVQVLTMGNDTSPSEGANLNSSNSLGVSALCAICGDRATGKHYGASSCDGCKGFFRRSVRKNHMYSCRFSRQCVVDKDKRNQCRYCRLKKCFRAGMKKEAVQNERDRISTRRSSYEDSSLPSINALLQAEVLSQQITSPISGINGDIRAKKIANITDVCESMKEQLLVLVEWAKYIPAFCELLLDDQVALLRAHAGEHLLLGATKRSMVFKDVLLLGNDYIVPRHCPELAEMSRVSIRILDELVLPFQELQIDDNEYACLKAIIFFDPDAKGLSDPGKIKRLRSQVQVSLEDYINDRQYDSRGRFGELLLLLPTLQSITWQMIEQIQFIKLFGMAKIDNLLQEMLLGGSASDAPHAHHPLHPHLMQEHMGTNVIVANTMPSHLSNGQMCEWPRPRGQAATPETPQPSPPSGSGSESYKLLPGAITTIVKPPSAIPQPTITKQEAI

Plasma protein binding = type: in vitro ADME; details: after 4 h
[3] = test system: E47 and PDX-1 binding to the human insulin promoter; experiment: ChIP of E47 and PDX-1 on the human insulin promoter in T6PNE cells; type: cell-based; details: 5μM, 48 hours
Method in brief: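 T6PNE cells were given 1μM tamoxifen plus DMSO or 5μM test compound for 48 hours. ChIP used anti-E47 and anti-PDX-1 antibodies, followed by Q-PCR with primers for the E-box and A-box elements of the insulin promoter. Treated and vehicle binding were compared by Student's t-test.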

HNF4α gene expression [4] = experiment: HNF4α mRNA expression in MIN6 cells; type: cell-based, murine; details: for effect of fatty acid on HNF4α gene in MIN6: 0.08mM Oleate or 0.02mM Palmitate, 110 days
p57Kip2 expression = experiment: Kip2 mRNA in T6PNE cells; type: cell-based, human
Method in brief: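 Kip2 mRNA in T6PNE cells measured by Q-PCR, normalized to 18s rRNA. Treated and DMSO vehicle cells were compared by Student's t-test.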

PPARδ = PPARδ (Homo sapiens, UniProt Q03181); experiment: PPRE-luciferase reporter assay with PPARδ co-transfection; type: cell-based
PPARδ, sequence (Q03181 whole entry, species assumed): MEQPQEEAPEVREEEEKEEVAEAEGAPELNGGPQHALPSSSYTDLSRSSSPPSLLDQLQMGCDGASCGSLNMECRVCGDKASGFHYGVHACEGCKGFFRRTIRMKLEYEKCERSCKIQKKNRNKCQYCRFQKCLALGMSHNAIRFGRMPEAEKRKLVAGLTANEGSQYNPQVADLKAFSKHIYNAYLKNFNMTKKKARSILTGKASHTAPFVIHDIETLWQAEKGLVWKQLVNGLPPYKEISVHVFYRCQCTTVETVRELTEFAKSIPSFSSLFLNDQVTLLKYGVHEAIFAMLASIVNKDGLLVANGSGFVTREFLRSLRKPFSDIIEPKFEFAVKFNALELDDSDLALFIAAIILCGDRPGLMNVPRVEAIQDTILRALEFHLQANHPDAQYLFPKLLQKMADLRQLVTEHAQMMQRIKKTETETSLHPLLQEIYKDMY

HNF4α gene expression [5] = experiment: HNF4α mRNA expression in T6PNE cells; type: cell-based, human
[6] = test system: modified estrogen receptor (E47MER); experiment: Counterscreen: prevention of E47MER translocation; type: cell-based
PPARγ = type: cell-based; details: PPRE-Luc, HeLa
Method in brief: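 HeLa cells were co-transfected with a PPRE-Luc reporter, with or without a PPARγ expression vector, then treated with test compound. Read-out was luciferase activity; mean ± SE, n=3.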

Solubility = type: physicochemical
Plasma stability = type: in vitro ADME; details: after 3 h
PPARα = PPARα (Homo sapiens, UniProt Q07869); experiment: PPRE-luciferase reporter assay with PPARα co-transfection; type: cell-based
PPARα, sequence (Q07869 whole entry, species assumed): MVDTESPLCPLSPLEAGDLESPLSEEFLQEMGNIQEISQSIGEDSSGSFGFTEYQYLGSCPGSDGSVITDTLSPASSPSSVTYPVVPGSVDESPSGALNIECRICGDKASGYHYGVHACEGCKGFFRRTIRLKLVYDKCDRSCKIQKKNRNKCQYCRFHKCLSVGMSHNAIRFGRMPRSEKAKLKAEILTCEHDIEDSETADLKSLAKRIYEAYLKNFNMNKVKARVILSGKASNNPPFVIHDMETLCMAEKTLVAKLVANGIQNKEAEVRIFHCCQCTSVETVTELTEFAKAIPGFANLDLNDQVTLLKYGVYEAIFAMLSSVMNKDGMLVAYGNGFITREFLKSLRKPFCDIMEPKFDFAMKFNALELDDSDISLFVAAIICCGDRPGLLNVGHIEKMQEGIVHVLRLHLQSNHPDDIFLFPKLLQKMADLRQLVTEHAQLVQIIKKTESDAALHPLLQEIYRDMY

[7] = Hepatic microsomal stability; type: in vitro ADME; details: after 1.25 h
INS1 and INS2 genes = experiment: Insulin gene mRNA in MIN6 cells after prolonged fatty acid exposure; type: cell-based, murine; details: 0.08mM Oleate or 0.02mM Palmitate, 110 days

Compound: 3-methyl-2-nitronaphthofuran [Compound 5]
effect of reported HNF4α ligands on insulin promoter activity (human insulin promoter): none of these compounds had consistent and robust effects

effect on HNF4α DNA binding (HNF4α DNA binding): inactive
effect on HNF4α protease sensitivity (DARTS) (HNF4α): no effect
Compound: Cc1nc2ccccc2n1Cc1cc([N+](=O)[O-])ccc1O [BI6018]
activity in the insulin promoter assay (human insulin promoter): inactive

Compound: Cc1nc2ccccc2n1S(=O)(=O)c1cc([N+](=O)[O-])ccc1Cl [BIM5078, 1-(2′-chloro-5′-nitrobenzenesulfonyl)-2-methylbenzimidazole]
IC50 ([1]; Homo sapiens, 48 h, read-out: IC50, inhibition of endogenous insulin expression): 930 nM
effect on endogenous insulin expression / insulin promoter activity [1]: had activity
toxicity to tumor cell lines in vitro (tumor cell lines): toxic
effect on HNF4α expression in HepG2 (HNF4α gene expression [2]): potently repressed
Hill coefficient of binding (full-length HNF4α): 0.9 ± 0.3
binding to plasma proteins, bound (Plasma protein binding): 98%
association of E47 with the distal (E2) E-box of the insulin promoter [3]: significantly decreased
association of PDX-1 at A-boxes (A1, A3, A5) of the insulin promoter [3]: significantly decreased
effect on HNF4α DNA binding (HNF4α DNA binding): active but less potent
effect on HNF4α expression in MIN6 (HNF4α gene expression [4]; 5 hours): potently repressed
effect on HNF4α protease sensitivity (DARTS) (HNF4α): induced altered HNF4α protease sensitivity
effect on Kip2 expression (p57Kip2 expression): potently decreased
luciferase activity with PPARδ co-transfected (PPARδ): no change in luciferase activity
effect on HNF4α expression in T6PNE (HNF4α gene expression [5]; 48 hours): potently repressed
estrogenic antagonism / tamoxifen-like activity (E47MER translocation) [6]: passed the counterscreen
PPRE activation enhanced by co-transfection with PPARγ expression vector (PPARγ): ~4 fold
activity as PPARγ agonist (PPARγ): had activity as PPARγ agonists
PPRE activation (PPARγ; without PPARγ expression vector): 2 fold
solubility at 18 h (Solubility): 0.17 µg/mL (≈ 0.483 µM)
plasma stability, remaining (Plasma stability): 8%
luciferase activity with PPARα co-transfected (PPARα): no change in luciferase activity
microsomal stability, remaining [7]: 32%

Hill coefficient of binding (full-length HNF4α): 0.6 ± 0.1
effect on HNF4α DNA binding (HNF4α DNA binding): inactive
effect on HNF4α protease sensitivity (DARTS) (HNF4α): no effect
Compound: CCCCCS(=O)(=O)NC(=O)c1ccc2nc(C)n(Cc3ccc(Cl)cc3Cl)c2c1 [FK614, reference compound]
effect on endogenous insulin expression / insulin promoter activity [1]: no effect
effect on Kip2 expression (p57Kip2 expression): no effect
activity as PPARγ agonist (PPARγ): had activity as PPARγ agonists

Compound: CC(C)(CCCCCCCCCCC(C)(C)CC(=O)O)CC(=O)O [Medica-16, 3,3,14,14-tetramethylhexadecanedioic acid]
effect of reported HNF4α ligands on insulin promoter activity (human insulin promoter): none of these compounds had consistent and robust effects

Compound: CC(=O)O [acetic]
effect of fatty acid on insulin gene expression (quantitative RT-PCR) [1]: did not have an effect

Compound: CCCC(=O)O [butyric]
effect of fatty acid on insulin gene expression (quantitative RT-PCR) [1]: did not have an effect

estrogenic antagonism / tamoxifen-like activity (E47MER translocation) [6]: estrogenic antagonists
Compound: O=[N+]([O-])c1ccc2nc(-c3ccco3)[nH]c2c1 [compound 5816458]

Compound: CCCCC/C=C\C/C=C\CCCCCCCC(=O)O [linoleic acid]
effect of fatty acid on insulin gene expression (quantitative RT-PCR) [1]: inhibited

Compound: CCCCCCCC/C=C\CCCCCCCC(=O)O [oleate, reference compound]
effect of fatty acid on HNF4α gene in MIN6 (HNF4α gene expression [4]): inhibited
effect on INS2 gene in MIN6 (INS1 and INS2 genes): inhibited

Compound: CCCCCCCCCCCCCCCC(=O)O [palmitate, reference compound]
effect of fatty acid on insulin gene expression (quantitative RT-PCR) [1]: dose-dependent decrease
effect of fatty acid on HNF4α gene in MIN6 (HNF4α gene expression [4]): inhibited
effect of fatty acid on HNF4α mRNA levels in T6PNE (HNF4α gene expression [5]; 48 hour treatment, with tamoxifen): significantly inhibited
effect on INS2 gene in MIN6 (INS1 and INS2 genes): inhibited
